The record followed here is ChEMBL document CHEMBL1124366, “Synthesis and biological properties of N63-carboxamides of teicoplanin antibiotics. Structure-activity relationships” (J Med Chem, 1989).

In brackets after ≈: the same amount, converted by molar mass.

What all share (assay type): functional
One test deals with Escherichia coli. As to the kind of experiment: In vitro minimum inhibitory concentration against Escherichia coli SKF 12140.
In test [1] the test system is Streptococcus pyogenes. As to the kind of experiment: Subcutaneously administration into mice infected with Streptococcus pyogenes C 203. As to conditions: sc. The method, boiled down:
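Mice (five per treatment group, five groups) infected intraperitoneally with about 10⁵ cells of Strep. pyogenes C 203, about 100× the LD50. ED50 (mg/kg) was calculated from the percentage of mice surviving at each dose on day 7.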

For a further test, the system named is Pseudomonas aeruginosa. As to the kind of experiment: In vitro minimum inhibitory concentration against Pseudomonas aeruginosa ATCC 10145.
The subject of test [2] is Staphylococcus epidermidis. As to the kind of experiment: In vitro minimum inhibitory concentration against Staphylococcus epidermis ATCC 12228.
The test system of test [3] is Staphylococcus haemolyticus. As to the kind of experiment: In vitro minimum inhibitory concentration against Staphylococcus hemolyticus 602 cell line. As to conditions: strain 602.
A further test concerns Staphylococcus aureus. As to the kind of experiment: In vitro minimum inhibitory concentration against Staphylococcus aureus Tour.
The subject of another test is Streptococcus pneumoniae. As to the kind of experiment: In vitro minimum inhibitory concentration against Streptococcus pneumoniae UC41.
Test [4] has as its system Streptococcus pyogenes. As to the kind of experiment: In vitro minimum inhibitory concentration against Streptococcus pyogenes C 203.
A further test deals with Enterococcus faecalis. As to the kind of experiment: In vitro minimum inhibitory concentration against Streptococcus faecalis ATCC 7080.
The test system of a further test is Proteus vulgaris. As to the kind of experiment: In vitro minimum inhibitory concentration against Proteus vulgaris X 19 ATCC 881.

As usually defined, the ED50 is the dose that gives a 50% effect, or the effect in half of the subjects. Read a high ED50 as weaker potency.

Take `NCCCCNC(=O)[C@H]1NC(=O)[C@H]2NC(=O)[C@H](NC(=O)[C@@H]3NC(=O)[C@H]4NC(=O)[C@@H](Cc5ccc(c(Cl)c5)Oc5cc3cc(c5O)Oc3ccc(cc3Cl)[C@H]2O)NC(=O)[C@H](N)c2ccc(O)c(c2)Oc2cc(O)cc4c2)c2ccc(O)c(c2)-c2c(O)cc(O)cc21`: the MIC was determined as 8 µg/mL (≈ 6.3 µM) with Escherichia coli; 32 µg/mL (≈ 25.2 µM) with Pseudomonas aeruginosa; 0.06 µg/mL (≈ 0.0473 µM) in test [2]; 0.12 µg/mL (≈ 0.0946 µM) in [3]; 0.06 µg/mL (≈ 0.0473 µM) against Staphylococcus aureus; 0.12 µg/mL (≈ 0.0946 µM) in the test on Streptococcus pneumoniae. For the same compound, the MIC was found to be 0.06 µg/mL (≈ 0.0473 µM) against Streptococcus pyogenes [4], 0.12 µg/mL (≈ 0.0946 µM) against Enterococcus faecalis and 32 µg/mL (≈ 25.2 µM) against Proteus vulgaris. For the same compound, the ED50 in the test on Streptococcus pyogenes [1] was determined as 0.54 mg/kg.
For `N[C@H]1C(=O)N[C@@H]2Cc3ccc(c(Cl)c3)Oc3cc4cc(c3O)Oc3ccc(cc3Cl)[C@@H](O)[C@@H]3NC(=O)[C@H](NC(=O)[C@@H]4NC(=O)[C@@H](NC2=O)c2cc(O)cc(c2)Oc2cc1ccc2O)c1ccc(O)c(c1)-c1c(O)cc(O)cc1[C@@H](C(=O)NCCN1CCOCC1)NC3=O`, the MIC in the test on Escherichia coli came out at 16 µg/mL (≈ 12.2 µM); with Pseudomonas aeruginosa, 64 µg/mL (≈ 48.8 µM); in test [2], 0.016 µg/mL (≈ 0.0122 µM); against Staphylococcus aureus, 0.06 µg/mL (≈ 0.0458 µM); in the test on Streptococcus pneumoniae it was 0.12 µg/mL (≈ 0.0915 µM); in the test on Streptococcus pyogenes [4], 0.12 µg/mL (≈ 0.0915 µM). Further, the values for the MIC in the test with Enterococcus faecalis and against Proteus vulgaris were 0.12 µg/mL (≈ 0.0915 µM) and 128 µg/mL (≈ 97.6 µM), respectively. In the test on Streptococcus pyogenes [1], this compound returned an ED50 of 2.2 mg/kg.
Consider `CN(C)CCCCCNC(=O)[C@H]1NC(=O)[C@H]2NC(=O)[C@H](NC(=O)[C@@H]3NC(=O)[C@H]4NC(=O)[C@@H](Cc5ccc(c(Cl)c5)Oc5cc3cc(c5O)Oc3ccc(cc3Cl)[C@H]2O)NC(=O)[C@H](N)c2ccc(O)c(c2)Oc2cc(O)cc4c2)c2ccc(O)c(c2)-c2c(O)cc(O)cc21`, for which the MIC was 8 µg/mL (≈ 6.1 µM) in the test with Escherichia coli; 64 µg/mL (≈ 48.8 µM) against Pseudomonas aeruginosa; 0.06 µg/mL (≈ 0.0458 µM) in test [2]; 0.12 µg/mL (≈ 0.0915 µM) in [3]; 0.06 µg/mL (≈ 0.0458 µM) with Staphylococcus aureus; 0.12 µg/mL (≈ 0.0915 µM) against Streptococcus pneumoniae. Moreover, the figures for the MIC with Streptococcus pyogenes [4], in the test on Enterococcus faecalis and against Proteus vulgaris were 0.06 µg/mL (≈ 0.0458 µM), 0.12 µg/mL (≈ 0.0915 µM) and 128 µg/mL (≈ 97.6 µM), respectively. In addition, it took a dose of 0.72 mg/kg to reach the 50% effect level with Streptococcus pyogenes [1] (ED50).
As to `CNCCCNC(=O)[C@H]1NC(=O)[C@H]2NC(=O)[C@H](NC(=O)[C@@H]3NC(=O)[C@H]4NC(=O)[C@@H](Cc5ccc(c(Cl)c5)Oc5cc3cc(c5O)Oc3ccc(cc3Cl)[C@H]2O)NC(=O)[C@H](N)c2ccc(O)c(c2)Oc2cc(O)cc4c2)c2ccc(O)c(c2)-c2c(O)cc(O)cc21`, the MIC stood at 4 µg/mL (≈ 3.15 µM) in the test with Escherichia coli; 16 µg/mL (≈ 12.6 µM) in the test with Pseudomonas aeruginosa; 0.06 µg/mL (≈ 0.0473 µM) in [2]; 0.25 µg/mL (≈ 0.197 µM) in test [3]; 0.06 µg/mL (≈ 0.0473 µM) against Staphylococcus aureus; 0.12 µg/mL (≈ 0.0946 µM) against Streptococcus pneumoniae. In addition, the MIC against Streptococcus pyogenes [4] is 0.06 µg/mL (≈ 0.0473 µM); with Enterococcus faecalis, 0.12 µg/mL (≈ 0.0946 µM); against Proteus vulgaris, 16 µg/mL (≈ 12.6 µM). Also, the 50% effect level with Streptococcus pyogenes [1] (ED50) was put at a dose of 0.95 mg/kg.
As for `N[C@H]1C(=O)N[C@@H]2Cc3ccc(c(Cl)c3)Oc3cc4cc(c3O)Oc3ccc(cc3Cl)[C@@H](O)[C@@H]3NC(=O)[C@H](NC(=O)[C@@H]4NC(=O)[C@@H](NC2=O)c2cc(O)cc(c2)Oc2cc1ccc2O)c1ccc(O)c(c1)-c1c(O)cc(O)cc1[C@@H](C(=O)N1CCOCC1)NC3=O`, the MIC in the test with Escherichia coli is 16 µg/mL (≈ 12.6 µM); with Pseudomonas aeruginosa it was 64 µg/mL (≈ 50.5 µM); in test [2], 0.016 µg/mL (≈ 0.0126 µM); with Staphylococcus aureus, 0.06 µg/mL (≈ 0.0473 µM); in the test on Streptococcus pneumoniae, 0.12 µg/mL (≈ 0.0946 µM); in the test with Streptococcus pyogenes [4] it was 0.12 µg/mL (≈ 0.0946 µM). Moreover, the MIC in the test on Enterococcus faecalis was 0.12 µg/mL (≈ 0.0946 µM); against Proteus vulgaris, 64 µg/mL (≈ 50.5 µM). The 50% effect level in the test with Streptococcus pyogenes [1] (ED50) was put at a dose of 1.02 mg/kg.
In the case of `CNCCNC(=O)[C@H]1NC(=O)[C@H]2NC(=O)[C@H](NC(=O)[C@@H]3NC(=O)[C@H]4NC(=O)[C@@H](Cc5ccc(c(Cl)c5)Oc5cc3cc(c5O)Oc3ccc(cc3Cl)[C@H]2O)NC(=O)[C@H](N)c2ccc(O)c(c2)Oc2cc(O)cc4c2)c2ccc(O)c(c2)-c2c(O)cc(O)cc21`, the MIC against Escherichia coli turned out to be 4 µg/mL (≈ 3.19 µM); in the test with Pseudomonas aeruginosa, 32 µg/mL (≈ 25.5 µM); in test [2] it was 0.03 µg/mL (≈ 0.0239 µM); in [3], 0.06 µg/mL (≈ 0.0478 µM); in the test on Staphylococcus aureus, 0.06 µg/mL (≈ 0.0478 µM); in the test with Streptococcus pneumoniae it was 0.12 µg/mL (≈ 0.0956 µM). In addition, the results for the MIC against Streptococcus pyogenes [4], against Enterococcus faecalis and with Proteus vulgaris were 0.06 µg/mL (≈ 0.0478 µM), 0.12 µg/mL (≈ 0.0956 µM) and 32 µg/mL (≈ 25.5 µM), respectively. The compound also yielded an ED50 in the test with Streptococcus pyogenes [1] of 2.2 mg/kg.
